Laboratory results reported in ChEMBL document CHEMBL5042498, “Development of 3-(4-Chlorophenyl)-1-(phenethyl)urea Analogues as Allosteric Modulators of the Cannabinoid Type-1 Receptor: RTICBM-189 is Brain Penetrant and Attenuates Reinstatement of Cocaine-Seeking Behavior” (J Med Chem, 2022).

What was measured:
[1] = biological target: Cannabinoid receptor 2 (Homo sapiens) (UniProt P34972); assay: Agonist activity at human CB2 receptor CP55940-stimulated calcium mobilization at 10 uM incubated for 15 mins FLIPR assay relative to control; format: functional
Sequence of Cannabinoid receptor 2 (Homo sapiens) (P34972 whole entry): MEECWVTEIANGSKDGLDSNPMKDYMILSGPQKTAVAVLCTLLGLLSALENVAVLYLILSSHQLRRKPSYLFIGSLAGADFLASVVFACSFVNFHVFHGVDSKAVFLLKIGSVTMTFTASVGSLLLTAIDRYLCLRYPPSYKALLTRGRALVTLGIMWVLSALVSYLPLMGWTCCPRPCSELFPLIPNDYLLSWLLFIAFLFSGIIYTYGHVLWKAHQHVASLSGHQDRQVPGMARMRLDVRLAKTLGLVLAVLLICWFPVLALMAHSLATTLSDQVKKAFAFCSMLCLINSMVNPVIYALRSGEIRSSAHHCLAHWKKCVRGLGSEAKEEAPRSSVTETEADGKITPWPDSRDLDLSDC
Method in brief: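 CB2 agonist screen in CHO-RD-HGA16 cells stably expressing human CB2, loaded with Calcium 5 dye for 45 min at 37 °C. Cells were pretreated 15 min with vehicle, then the test compound was added at a single concentration. Fluorescence was read on FLIPR every 1 s for 90 s (485/525 nm). Response is expressed as % of CP55,940 Emax.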

[2] = biological target: Cannabinoid receptor 2 (Homo sapiens) (UniProt P34972); assay: Antagonist activity at human CB2 receptor CP55940-stimulated calcium mobilization incubated for 15 mins FLIPR assay; format: functional; set-up: concentration or dose not given beside the values
Method in brief: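 CB2 antagonist screen in human CB2 CHO-RD-HGA16 cells loaded with Calcium 5 dye. Cells were pretreated 15 min at 37 °C with the test compound at a single concentration (10 μM), then challenged with CP55,940 at its EC80 during the FLIPR read (90 s, 485/525 nm). Response is expressed as % inhibition of the CP55,940 EC80 signal.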

[3] = biological target: T1, Cannabinoid receptor 1 (Homo sapiens, UniProt P21554); assay: Allosteric antagonist activity against human CB1 receptor expressed in HEK293 cells membrane measured after 60 mins by [35S]GTPgammaS binding assay; format: functional, cell membranes
T1 sequence (P21554 whole entry): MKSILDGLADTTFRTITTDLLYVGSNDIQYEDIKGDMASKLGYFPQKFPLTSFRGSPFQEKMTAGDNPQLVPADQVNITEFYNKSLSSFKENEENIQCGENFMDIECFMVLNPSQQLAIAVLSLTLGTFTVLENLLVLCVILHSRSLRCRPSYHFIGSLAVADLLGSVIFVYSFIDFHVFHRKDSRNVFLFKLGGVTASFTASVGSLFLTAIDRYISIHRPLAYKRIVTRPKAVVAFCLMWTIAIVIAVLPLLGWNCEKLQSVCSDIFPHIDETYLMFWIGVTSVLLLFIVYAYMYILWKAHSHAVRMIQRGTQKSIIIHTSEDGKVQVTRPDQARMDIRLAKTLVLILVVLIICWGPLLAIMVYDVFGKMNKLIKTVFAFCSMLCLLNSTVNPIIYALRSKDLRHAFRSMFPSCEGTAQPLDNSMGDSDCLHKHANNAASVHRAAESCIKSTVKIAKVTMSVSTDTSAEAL
Method in brief: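 Membranes from HEK293 cells expressing hCB1 are used in assay buffer (50 mM Tris, 3 mM MgCl2, 0.2 mM EGTA, 100 mM NaCl, 1 mg/ml BSA, pH 7.4). They are preincubated 10 min, then incubated 60 min at 30 °C with 30 μM GDP, 0.1 nM [35S]GTPγS, 100 nM CP55,940 and serially diluted compound (0.1% DMSO final). Nonspecific binding is set with 30 μM unlabeled GTPγS. Reactions are filtered. Data are normalized to CP55,940 alone and fitted by 3-parameter regression; mean of ≥3 experiments in duplicate.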

[4] = biological target: T1, Cannabinoid receptor 1; assay: Antagonist activity at N-terminal tagged human CB1 receptor transfected with HEK293 cells assessed as forskolin-stimulated cAMP level in presence of CP55940 by BRET assay; format: functional, cell-based
Method in brief: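 HEK293 cells stably expressing hCB1 (3HA-tagged at Otago, untagged at RTI) are transiently transfected with the CAMYEL BRET cAMP sensor. Cells are serum-starved 30 min and given 5 μM coelenterazine H final. Compound dilutions are added together with 5 μM forskolin and 1 μM CP55,940. BRET (460/535) is read for about 20 min at 37 °C.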

[5] = biological target: T1, Cannabinoid receptor 1; assay: Allosteric antagonist activity at human CB1 receptor expressed in CHO-RD-HGA16 cells overexpressing Galpha16 assessed as inhibition of CP55940-stimulated calcium mobilization incubated for 15 mins FLIPR assay; format: functional, cell-based
[6] = biological target: T1, Cannabinoid receptor 1; assay: Agonist activity at human CB1 receptor CP55940-stimulated calcium mobilization at 10 uM incubated for 15 mins FLIPR assay relative to control; format: functional
[7] = Metabolic stability in rat liver microsomes assessed as clearance in presence of NADPH measured upto 45 mins by LC-MS/MS analysis; format: ADME, Microsome; settings: 0.75 h
Method in brief: (§1)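 Rat liver microsomes (0.5 mg/mL protein) in 100 mM potassium phosphate, pH 7.4, at 37 °C with 1 mM NADPH. Samples were taken at 0, 5, 15, 30 and 45 min, quenched with acetonitrile and analysed by LC/MS/MS. Half-life and clearance were derived from two independent experiments in duplicate.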

[8] = Metabolic stability in rat liver microsomes assessed as half life in presence of NADPH measured upto 45 mins by LC-MS/MS analysis; format: ADME, Microsome; settings: 0.75 h; method in brief: as §1

Row | Compound | Emax [1] [%] | Activity [2] [%] | IC50 [3] [nM] | IC50 [4] [nM] | IC50 [5] [nM] | Emax [6] [%] | CLH [7] [µL/min/mg] | t1/2 [8] [min]
1 | O=C(NCCc1cccc(OC(F)(F)F)c1)Nc1ccc(Cl)cc1 | < 20 | < 35 | 7940 | 10700 | 93.3 |  |  | 
2 | CS(=O)(=O)c1ccc(CCNC(=O)Nc2ccc(Cl)cc2)cc1 | < 20 | < 35 |  |  | > 10000 | < 30 |  | 
3 | O=C(NCCc1ccccc1Cl)Nc1ccc(Cl)cc1 | < 20 | < 35 |  |  | 229 | < 30 |  | 
4 | O=C(NCCc1ccc(-c2ccccc2)cc1)Nc1ccc(Cl)cc1 | < 20 | < 35 |  |  | 871 | < 30 |  | 
5 | O=C(NCCc1ccccc1)Nc1ccc(Cl)cc1 | < 20 | < 35 | 6760 | 3470 | 186 |  |  | 
6 | O=C(NCCc1ccc(Cl)cc1)Nc1ccc(Cl)cc1 | < 20 | < 35 |  |  | 162 | < 30 |  | 
7 | CN(C)c1cccc(CCNC(=O)Nc2ccc(Cl)cc2)c1 | < 20 | < 35 |  |  | 1620 | < 30 |  | 
8 | O=C(NCCc1cccc(C(F)(F)F)c1)Nc1ccc(Cl)cc1 | < 20 | < 35 | 1290 | 676 | 28.8 | < 30 | 90 | 15.5
9 | O=C(NCCc1c(F)c(F)c(F)c(F)c1F)Nc1ccc(Cl)cc1 | < 20 | < 35 |  |  | 32.4 | < 30 |  | 
10 | Cc1cc(C)cc(CCNC(=O)Nc2ccc(Cl)cc2)c1 | < 20 | < 35 | 6610 | 6610 | 28.8 |  |  | 
11 | Cc1ccc(CCNC(=O)Nc2ccc(Cl)cc2)cc1C | < 20 | < 35 | 2570 | 1150 | 47.9 |  |  | 
12 | COc1ccccc1CCNC(=O)Nc1ccc(Cl)cc1 | < 20 | < 35 |  |  | 1580 | < 30 |  | 
13 | O=C(NCCc1cccc(F)c1)Nc1ccc(Cl)cc1 | < 20 | < 35 | 6760 | 1350 | 51.3 | < 30 |  | 
14 | COc1cc(CCNC(=O)Nc2ccc(Cl)cc2)ccc1O | < 20 | < 35 |  |  | > 10000 | < 30 |  | 
15 | COc1cc(CCNC(=O)Nc2ccc(Cl)cc2)cc(OC)c1 | < 20 | < 35 |  |  | 1070 | < 30 |  | 
16 | O=C(NCCc1ccc([N+](=O)[O-])cc1)Nc1ccc(Cl)cc1 | < 20 | < 35 | 2950 | 1780 | 85.1 | < 30 |  | 
17 | O=C(NCCc1cccc(Br)c1)Nc1ccc(Cl)cc1 | < 20 | < 35 | 3470 | 724 | 32.4 |  |  | 

Row | Compound | Emax [1] [%] | Activity [2] [%] | IC50 [3] [nM] | IC50 [4] [nM] | IC50 [5] [nM] | Emax [6] [%] | CLH [7] [µL/min/mg] | t1/2 [8] [min]
18 | COc1ccc(CCNC(=O)Nc2ccc(Cl)cc2)cc1OC | < 20 | < 35 | > 10000 | > 10000 | 1780 | < 30 |  | 
19 | CN(C)c1ccc(CCNC(=O)Nc2ccc(Cl)cc2)cc1 | < 20 | < 35 |  |  | 257 | < 30 |  | 
20 | N#Cc1cccc(CCNC(=O)Nc2ccc(Cl)cc2)c1 | < 20 | < 35 | 832 | 871 | 145 |  |  | 
21 | O=C(NCCc1c(F)cccc1Cl)Nc1ccc(Cl)cc1 | < 20 | < 35 |  |  | 398 | < 30 |  | 
22 | Cc1cccc(CCNC(=O)Nc2ccc(Cl)cc2)c1 | < 20 | < 35 | 3020 | 912 | 41.7 | < 30 | 102 | 13.7
23 | O=C(NCCc1ccccc1F)Nc1ccc(Cl)cc1 | < 20 | < 35 |  |  | 170 | < 30 |  | 
24 | Cc1ccc(CCNC(=O)Nc2ccc(Cl)cc2)cc1 | < 20 | < 35 | 13800 | 2040 | 135 | < 30 |  | 
25 | N#Cc1ccc(CCNC(=O)Nc2ccc(Cl)cc2)cc1 | < 20 | < 35 |  |  | 437 | < 30 |  | 
26 | O=C(NCCc1c(F)cc(F)cc1F)Nc1ccc(Cl)cc1 | < 20 | < 35 |  |  | 79.4 | < 30 |  | 
27 | COc1cccc(CCNC(=O)Nc2ccc(Cl)cc2)c1 | < 20 | < 35 | 12300 | 7760 | 447 | < 30 |  | 
28 | O=C(NCCc1ccc(Br)cc1)Nc1ccc(Cl)cc1 | < 20 | < 35 |  |  | 148 | < 30 |  | 
29 | O=C(NCCc1ccc(C(F)(F)F)cc1)Nc1ccc(Cl)cc1 | < 20 | < 35 |  |  | 178 | < 30 |  | 
30 | O=C(NCCc1ccc(Cl)cc1Cl)Nc1ccc(Cl)cc1 | < 20 | < 35 |  |  | 166 | < 30 |  | 
31 | O=C(NCCc1ccccc1C(F)(F)F)Nc1ccc(Cl)cc1 | < 20 | < 35 | 4270 | 3240 | 126 | < 30 |  | 
32 | O=C(NCCc1ccc(O)cc1)Nc1ccc(Cl)cc1 | < 20 | < 35 |  |  | > 10000 | < 30 |  | 
33 | O=C(NCCc1ccc(N2CCCCC2)cc1)Nc1ccc(Cl)cc1 | < 20 | < 35 |  |  | 912 |  |  | 
34 | O=C(NCCc1cc(Cl)cc(Cl)c1)Nc1ccc(Cl)cc1 | < 20 | < 35 | 1740 | 4370 | 24 |  |  | 
